# Test results published in ChEMBL document CHEMBL3525963, “Tissue distribution and elimination of [14C]apixaban in rats” (Drug Metab Dispos, 2011).
# How the values were obtained:
# Details in all cases: in vivo
# Brain [1] = assay: Biodistribution in female Sprague-Dawley rat brain at 5 mg/kg, po administered as single dose measured after 72 hrs; format: ADME, organism-based; design: dose 5 mg/kg, dosed compound name [14C]-apixaban, route oral
# How it was run: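 [14C]Apixaban (1.0 mg/mL, 20 μCi/mL in 0.5% Tween 80 in Labrafil) given as a single oral gavage of 5 mg/kg (100 μCi/kg) to fasted female SD rats, one rat per time point. Carcasses were frozen in hexane/dry ice and cut into 40 µm sagittal sections for QWBA against [14C]glucose standards. Brain radioactivity is reported as µg eq/g, with LLOQ 0.037 µg eq/g.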
# Rattus norvegicus [2] = assay: Biodistribution in female Sprague-Dawley rat bone marrow at 5 mg/kg, po administered as single dose measured after 72 hrs; format: ADME, organism-based; design: dose 5 mg/kg, dosed compound name [14C]-apixaban, route oral
# How it was run: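 Quantitative whole-body autoradiography was run after a single 5 mg/kg (100 μCi/kg) oral gavage to fasted female or pregnant SD rats, one rat per time point. Carcasses were frozen in hexane/dry ice, and 40 µm sagittal sections were dried at −20°C for at least 48 h. Sections were exposed to a phosphor plate alongside [14C]glucose standards (0.001–6.5 µCi/g). Results are µg eq/g, with LLOQ 0.037 µg eq/g.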
# Liver = assay: Biodistribution in female Sprague-Dawley rat liver at 5 mg/kg, po administered as single dose measured after 24 hrs; format: ADME, organism-based; design: dose 5 mg/kg, dosed compound name [14C]-apixaban, route oral
# How it was run: (§1)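 [¹⁴C]Apixaban given by oral gavage at 5 mg/kg (100 μCi/kg) in 0.5% Tween 80 in Labrafil (1.0 mg/mL dosing solution) to rats fasted overnight through 4 h post-dose. One rat per time point; carcass frozen in hexane/dry ice. Quantitative whole-body autoradiography used 40 µm sagittal sections and a phosphor imaging plate calibrated with [¹⁴C]glucose standards (0.001–6.5 μCi/g). Read-out in µg eq apixaban/g; LLOQ 0.037 μg eq/g.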
# Rattus norvegicus [3] = assay: Biodistribution in female Sprague-Dawley rat bone marrow at 5 mg/kg, po administered as single dose measured after 8 hrs; format: ADME, organism-based; design: dose 5 mg/kg, dosed compound name [14C]-apixaban, route oral
# How it was run: (§2)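 [14C]apixaban (20 μCi/mL in dosing solution) in 0.5% Tween 80 in Labrafil given by oral gavage to fasted female rats, 206-213 g, at 100 μCi/kg. One rat per time point was euthanized and snap-frozen. Sagittal 40 µm whole-body sections were read by QWBA phosphor imaging against [14C]glucose standards. Results are in µg eq apixaban/g, with LLOQ 0.037 μg eq/g.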
# Muscle tissue [4] = assay: Biodistribution in female Sprague-Dawley rat muscle at 5 mg/kg, po administered as single dose measured after 0.5 hrs; format: ADME, organism-based; design: dose 5 mg/kg, dosed compound name [14C]-apixaban, route oral; how it was run: as §1
# Rattus norvegicus [5] = assay: Biodistribution in male Sprague-Dawley rat pituitary gland at 5 mg/kg, po administered as single dose measured after 24 hrs; format: ADME, organism-based; design: dose 5 mg/kg, dosed compound name [14C]-apixaban, route oral
# How it was run: (§3)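 Fasted male SD rats (225-252 g) each received one oral gavage dose of [14C]apixaban, 5 mg/kg (100 μCi/kg), in 0.5% Tween 80/Labrafil vehicle. One rat was killed per time point, from 0.5 to 168 h. Frozen carcasses were cut into 40 µm sagittal whole-body sections and read by QWBA phosphor imaging against [14C]glucose calibrants. Results are in µg apixaban eq/g; BLQ <0.037 µg eq/g.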
# Blood [6] = assay: Biodistribution in male Sprague-Dawley rat blood at 5 mg/kg, po administered as single dose measured after 72 hrs; format: ADME, organism-based; design: dose 5 mg/kg, dosed compound name [14C]-apixaban, route oral; how it was run: as §3
# Muscle tissue [7] = assay: Biodistribution in male Sprague-Dawley rat muscle at 5 mg/kg, po administered as single dose measured after 4 hrs; format: ADME, organism-based; design: dose 5 mg/kg, dosed compound name [14C]-apixaban, route oral
# How it was run: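 [14C]apixaban (1.0 mg/mL, 20 μCi/mL) in 0.5% Tween 80 in Labrafil, given by oral gavage at 100 μCi/kg to male rats (225-252 g) fasted overnight through 4 h post-dose. One rat per time point. Carcasses frozen in hexane/dry ice and cut into 40 µm sagittal sections. QWBA read on phosphor plates against [14C]glucose standards, reported as µg eq/g. LLOQ 0.037 µg eq/g.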
# Rattus norvegicus [8] = assay: Biodistribution in pregnant Sprague-Dawley rat salivary gland at 5 mg/kg, po administered as single dose measured after 8 hrs; format: ADME, organism-based; design: dose 5 mg/kg, dosed compound name [14C]-apixaban, route oral
# Rattus norvegicus [9] = assay: Biodistribution in pregnant Sprague-Dawley rat pituitary gland at 5 mg/kg, po administered as single dose measured after 1 hr; format: ADME, organism-based; design: dose 5 mg/kg, dosed compound name [14C]-apixaban, route oral
# Heart = assay: Biodistribution in pregnant Sprague-Dawley rat heart at 5 mg/kg, po administered as single dose measured after 24 hrs; format: ADME, organism-based; design: dose 5 mg/kg, dosed compound name [14C]-apixaban, route oral
# How it was run: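 Fasted pregnant SD rats (n=6, 270-319 g) each received one oral gavage dose of [14C]apixaban, 5 mg/kg (100 μCi/kg), in 0.5% Tween 80/Labrafil. One rat was killed at each of 0.5, 1, 4, 8, 24 and 48 h. Carcasses were frozen in hexane/dry ice, cut into 40 µm sagittal sections, exposed to phosphor plates and quantified against [14C]glucose standards as µg eq/g. LLOQ was 0.037 µg eq/g.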
# Blood [10] = assay: AUC (0 to infinity) in pregnant Sprague-Dawley rat blood at 5 mg/kg, po administered as single dose; format: ADME, organism-based; design: time infinity, dose 5 mg/kg, dosed compound name [14C]-apixaban, route oral
# Pancreas = assay: Biodistribution in pregnant Sprague-Dawley rat pancreas at 5 mg/kg, po administered as single dose measured after 48 hrs; format: ADME, organism-based; design: dose 5 mg/kg, dosed compound name [14C]-apixaban, route oral
# How it was run: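 Pregnant SD rats (270-319 g) were fasted overnight and given one oral gavage of 5 mg/kg (100 μCi/kg) in 0.5% Tween 80 in Labrafil. One rat was euthanized per time point (0.5, 1, 4, 8, 24, 48 h) and the carcass frozen. 40 µm sagittal sections were phosphor-imaged against [14C]glucose standards and results reported as µg eq/g; LLOQ 0.037 µg eq/g.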
# Blood [11] = assay: Cmax in male Sprague-Dawley rat blood at 5 mg/kg, po administered as single dose; format: ADME, organism-based; design: dose 5 mg/kg, dosed compound name [14C]-apixaban, route oral
# How it was run: (§4)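 Fasted male, female or pregnant SD rats received a single oral gavage of 5 mg/kg (100 μCi/kg) in 0.5% Tween 80/Labrafil. One rat was killed per time point, up to 168 h (48 h for pregnant). Blood was collected into K3EDTA. Blood radioactivity came from autoradiogram or LSC data, and Cmax was taken from the concentration-time profile.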
# Blood [12] = assay: Cmax in pregnant Sprague-Dawley rat blood at 5 mg/kg, po administered as single dose; format: ADME, organism-based; design: dose 5 mg/kg, dosed compound name [14C]-apixaban, route oral; how it was run: as §4
# Plasma = assay: Drug metabolism in Sprague-Dawley rat plasma assessed as apixaban level at 5 mg/kg, po by HPLC method; format: ADME, organism-based; design: dose 5 mg/kg, dosed compound name [14C]-apixaban, route oral
# How it was run: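 After a 5 mg/kg oral dose, samples were radioprofiled by HPLC. The column was C18 with a 0.4% formic acid (pH 3.2)/acetonitrile gradient at 0.7 mL/min. Fractions were collected every 0.25 min and counted for radioactivity. Peaks were identified by ESI LC/MS/MS against synthetic standards. Milk was taken at 1, 6, 12 and 24 h.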
# Rattus norvegicus [13] = assay: Biodistribution in pregnant Sprague-Dawley rat placenta at 5 mg/kg, po administered as single dose measured after 4 hrs; format: ADME, organism-based; design: dose 5 mg/kg, dosed compound name [14C]-apixaban, route oral
# Rattus norvegicus [14] = assay: Biodistribution in female Sprague-Dawley rat brown fat at 5 mg/kg, po administered as single dose measured after 1 hr; format: ADME, organism-based, Brown adipose tissue; design: dose 5 mg/kg, dosed compound name [14C]-apixaban, route oral; how it was run: as §2
# Rattus norvegicus [15] = assay: Biodistribution in pregnant Sprague-Dawley rat bone marrow at 5 mg/kg, po administered as single dose measured after 0.5 hrs; format: ADME, organism-based; design: dose 5 mg/kg, dosed compound name [14C]-apixaban, route oral
# Brain [16] = assay: Biodistribution in pregnant Sprague-Dawley rat brain at 5 mg/kg, po administered as single dose measured after 0.5 hrs; format: ADME, organism-based; design: dose 5 mg/kg, dosed compound name [14C]-apixaban, route oral
# Thymus = assay: Biodistribution in pregnant Sprague-Dawley rat thymus at 5 mg/kg, po administered as single dose measured after 0.5 hrs; format: ADME, organism-based; design: dose 5 mg/kg, dosed compound name [14C]-apixaban, route oral
# Rattus norvegicus [17] = assay: Biodistribution in pregnant Sprague-Dawley rat placenta at 5 mg/kg, po administered as single dose measured after 1 hr; format: ADME, organism-based; design: dose 5 mg/kg, dosed compound name [14C]-apixaban, route oral
smiles,measurement,setting,value
COc1ccc(-n2nc(C(N)=O)c3c2C(=O)N(c2ccc(N4CCCC[14C]4=O)cc2)CC3)cc1,Radiolabel recovery,Brain [1],< 0.037 ugequiv/g
same,Radiolabel recovery,Rattus norvegicus [2],Not detected assumed BLQ
same,Radiolabel recovery,Liver,< 0.037 ugequiv/g
same,Radiolabel recovery,Rattus norvegicus [3],0.15 ugequiv/g
same,Radiolabel recovery,Muscle tissue [4],0.23 ugequiv/g
same,Radiolabel recovery,Rattus norvegicus [5],Not detected assumed BLQ
same,Radiolabel recovery,Blood [6],Not sampled as not visualised in autoradiograph
same,Radiolabel recovery,Muscle tissue [7],0.27 ugequiv/g
same,Radiolabel recovery,Rattus norvegicus [8],0.08 ugequiv/g
same,Radiolabel recovery,Rattus norvegicus [9],0.93 ugequiv/g
same,Radiolabel recovery,Heart,Not detected assumed BLQ
same,AUC,Blood [10],7200 ngequiv.hr/g
same,Radiolabel recovery,Pancreas,Not detected assumed BLQ
same,Cmax,Blood [11],1180 ngequiv/g
same,Cmax,Blood [12],1440 ngequiv/g
same,Compound recovery,Plasma,97%
same,Radiolabel recovery,Rattus norvegicus [13],1.06 ugequiv/g
same,Radiolabel recovery,Rattus norvegicus [14],0.77 ugequiv/g
same,Radiolabel recovery,Rattus norvegicus [15],0.5 ugequiv/g
same,Radiolabel recovery,Brain [16],0.05 ugequiv/g
same,Radiolabel recovery,Thymus,0.38 ugequiv/g
same,Radiolabel recovery,Rattus norvegicus [17],0.74 ugequiv/g
